Experimental data published in paper PMC12126168 (Drug Design, Development and Therapy, 2025).

Columns and labels:
various tumor cell lines = test: Antiproliferative activity on various tumor cell lines; assay type: cell-based; conditions: read-out: IC50 against a variety of cell lines
Outline: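 Cells seeded at 1000 per well in 18 μL medium and pre-incubated 24 h at 37°C, 5% CO2. Test compound in DMSO (final DMSO <0.1%) added at 10 points, 2-fold dilutions from 10 μM, then cultured 72 h. Cell-Titer glo reagent added and […]. Inhibition computed per concentration and IC50 obtained from sigmoid curve fit.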

[1] = Single-dose pharmacokinetics in SD rats; assay type: in vivo; conditions: after gavage or tail vein injection of V12
Outline: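 Male SD rats (240–280 g), 4 groups of 3. Compound in DMSO/castor oil/saline 5%/5%/90%, dosed 1 mg/kg i.v. or 10 mg/kg orally. Blood drawn from fundus venous plexus at 2, 5, 15, 30 min and 1, 2, 4, 8, 24 h into heparin tubes, then centrifuged at 4°C for plasma. Plasma levels measured by LC-MS/MS with non-compartmental analysis.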

[2] = Body weight of nude mice after oral administration; assay type: in vivo; conditions: oral doses 100 mg/kg and 300 mg/kg

| SMILES | IC50 (various tumor cell lines) [nM] | metabolism in vivo [1] | body weight of the nude mice [2] |
| --- | --- | --- | --- |
| Cc1cc2c(C(=O)O)cccc2n1-c1nc2c(c(NCc3ccccc3)n1)CCCN2 [V13, 1-(4-(Benzylamino)-5,6,7,8-Tetrahydropyrido[2,3-D]pyrimidin-2-Yl)-2-Methyl-1H-Indole-4-Carboxylic Acid] | < 1000 |  |  |
| CONC(=O)c1cccc2c1cc(C)n2-c1nc2c(c(NCc3ccccc3)n1)CCCN2 [V12, 1-(4-(Benzylamino)-5,6,7,8-Tetrahydropyrido[2,3-D]pyrimidin-2-Yl)-N-Methoxy-2-Methyl-1H-Indole-4-Carboxamide] | < 1000 | rapidly metabolizes into V13 | comparable to that of the control group |
